The source made the active and inactive calls. The rule behind the calls is not given here.
Assays:
MDA-MB-231 [1] = experiment: Induction of apoptosis in human MDA-MB-231 cells assessed as upregulation of cleaved caspase-3 protein expression at 2 to 8 uM after 24 hrs by Western blot analysis; type: functional, cell-based
How it was run: (§1)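 Cells seeded at 50,000 cells/mL in high-glucose DMEM containing compound (0.5% v/v DMSO) and incubated at 37 °C, 5% CO2: HepG2 6 h, MDA-MB-231 24 h. Washed cells were lysed on ice ≥20 min in Tris/NaCl/EDTA/Triton buffer with protease and phosphatase inhibitors, then protein measured by Bradford. SDS-PAGE blots were probed overnight at 4 °C with primary antibodies and detected by HRP/ECL, with re-probing after stripping. Each blot was repeated ≥3 times.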

HepG2 = experiment: Growth inhibition of human HepG2 cells after 72 hrs by MTS assay; type: functional, cell-based; conditions: HepG2, 72 h
How it was run: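 Cells in DMEM with 10% heat-treated FBS and penicillin/streptomycin, subcultured at 85–90% confluence and used within 15 passages. Seeded 2500 cells/well and grown 24 h, then compound was added (0.5% v/v DMSO final) for 72 h at 37 °C, 5% CO2. MTS was added for 4 h in the dark and absorbance read at 490 nm. Viability is corrected for compound and vehicle blanks.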

[2] = molecular target: T1, NAD-dependent protein deacetylase sirtuin-2 (Homo sapiens) (UniProt Q8IXJ6); experiment: (§2) Non-competitive inhibition of human recombinant SIRT2 using Z-QPK(Me)2K(Ac) as substrate assessed as decrease in maximal enzyme activity preincubated for 60 mins followed by substrate addition measured after 30 mins by double-reciprocal plot analysis in presence of 5 mM NAD+
T1 sequence (whole entry): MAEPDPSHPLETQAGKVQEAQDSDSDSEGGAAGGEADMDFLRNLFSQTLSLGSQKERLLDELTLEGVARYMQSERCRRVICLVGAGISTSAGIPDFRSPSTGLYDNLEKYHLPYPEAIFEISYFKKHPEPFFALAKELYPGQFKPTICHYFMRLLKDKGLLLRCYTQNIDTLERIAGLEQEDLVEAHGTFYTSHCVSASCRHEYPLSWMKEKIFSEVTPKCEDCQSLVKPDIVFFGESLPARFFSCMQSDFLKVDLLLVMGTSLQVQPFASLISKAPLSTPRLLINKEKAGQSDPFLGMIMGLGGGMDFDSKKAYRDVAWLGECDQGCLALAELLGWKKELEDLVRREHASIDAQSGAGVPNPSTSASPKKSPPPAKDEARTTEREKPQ
How it was run: (§3)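 Recombinant human SIRT2 at 0.2 unit/well, preincubated 60 min at 25 °C (400 rpm) with inhibitor at four levels including zero, 2.5% DMSO. Detection reagent (acetylated Z-QPK(Me)2K(Ac)-aminoluciferin, NAD and developer) was premixed 60 min at 37 °C, added, and incubated 30 min at 25 °C before luminescence was read. For line 17, substrate was varied (4.12–333.3 µM) at fixed NAD. For line 16, NAD was varied (four levels) at 38.5 µM substrate. Double-reciprocal plots were made, and their slopes replotted against inhibitor concentration for apparent Ki.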

[3] = molecular target: T2, NAD-dependent protein deacetylase sirtuin-2 (Homo sapiens, UniProt Q8IXJ6); experiment: as §2; conditions: read-out: Ki(app); how it was run: as §3
T2 sequence (Q8IXJ6 whole entry): T1 sequence (whole entry)

[4] = molecular target: T1, NAD-dependent protein deacetylase sirtuin-2 (Homo sapiens); experiment: (§4) Non-competitive inhibition of human recombinant SIRT2 using Z-QPK(Me)2K(Ac) as substrate assessed as decrease in maximal enzyme activity preincubated for 60 mins followed by substrate addition measured after 30 mins by double-reciprocal plot analysis in presence of 185 to 5000 uM NAD+; how it was run: as §3
[5] = molecular target: T2, NAD-dependent protein deacetylase sirtuin-2; experiment: as §4; conditions: read-out: Ki(app); how it was run: as §3
[6] = Inhibition of luciferase (unknown origin) using deacetylated peptide as substrate assessed as luminescence at 100 uM after 30 mins relative to control; design: scale not given: the % may be the effect or the level left
MDA-MB-231 [7] = experiment: Induction of apoptosis in human MDA-MB-231 cells assessed as upregulation of cleaved PARP protein expression at 2 to 8 uM after 24 hrs by Western blot analysis; type: functional, cell-based; how it was run: as §1
[8] = molecular target: T3, NAD-dependent protein deacetylase sirtuin-1 (Homo sapiens, UniProt Q96EB6); experiment: Inhibition of human recombinant SIRT1 assessed as deacetylation of N-acetyl lysine residue in p53 (317 to 320) after 30 mins by luciferase-mediated luminescence assay
T3 sequence (Q96EB6 whole entry): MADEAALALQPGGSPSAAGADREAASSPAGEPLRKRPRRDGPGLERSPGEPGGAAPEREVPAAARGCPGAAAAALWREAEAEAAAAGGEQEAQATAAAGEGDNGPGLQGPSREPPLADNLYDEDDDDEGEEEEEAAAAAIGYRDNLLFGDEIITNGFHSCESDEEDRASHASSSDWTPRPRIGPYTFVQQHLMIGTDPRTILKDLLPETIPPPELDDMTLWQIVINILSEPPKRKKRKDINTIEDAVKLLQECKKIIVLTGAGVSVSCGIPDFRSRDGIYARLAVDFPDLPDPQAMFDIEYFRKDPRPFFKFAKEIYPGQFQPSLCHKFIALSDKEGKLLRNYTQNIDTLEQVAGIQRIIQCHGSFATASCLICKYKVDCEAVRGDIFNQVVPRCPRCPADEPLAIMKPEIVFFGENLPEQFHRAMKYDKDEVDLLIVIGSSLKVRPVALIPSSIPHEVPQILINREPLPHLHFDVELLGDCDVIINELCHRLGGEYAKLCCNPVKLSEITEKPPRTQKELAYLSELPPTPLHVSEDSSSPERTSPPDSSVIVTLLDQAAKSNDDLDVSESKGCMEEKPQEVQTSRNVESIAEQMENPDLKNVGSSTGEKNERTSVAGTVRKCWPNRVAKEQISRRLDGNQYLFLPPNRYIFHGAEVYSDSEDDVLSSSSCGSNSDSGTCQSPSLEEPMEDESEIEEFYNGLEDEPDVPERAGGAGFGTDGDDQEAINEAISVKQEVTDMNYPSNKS

CCCCCCCCn1c2c(c3cc(-c4ccc(S(C)(=O)=O)cc4)ccc31)CNCC2
Activity (MDA-MB-231 [1]): Active | IC50 (HepG2): 2100 nM | inhibition [2]: Dose-dependent effect | Ki [3]: 2280 nM | inhibition [4]: Dose-dependent effect | Ki [5]: 3700 nM | Activity [6]: 94.3% | Activity (MDA-MB-231 [7]): Active | IC50 [8]: 16700 nM

Source: ChEMBL document CHEMBL3407343, “Functionalized tetrahydro-1H-pyrido[4,3-b]indoles: a novel chemotype with Sirtuin 2 inhibitory activity” (Eur J Med Chem, 2015)
